From ChEMBL document CHEMBL4033643, “Synthesis and in vitro antitumour activity of crassalactone D, its stereoisomers and novel cinnamic ester derivatives” (Eur J Med Chem, 2017)
Calls of active or inactive are those of the source. The calls are words filed in the database; no cut-off is given here.

Columns and labels:
K562 [1] = assay: Induction of apoptosis in human K562 cells assessed as gated viable cells by Annexin V-FITC/propidium iodide staining based flow cytometry (reference value: 95.78%); format: functional
K562 [2] = assay: Cell cycle arrest in human K562 cells assessed as accumulation at sub G1 phase at IC50 after 72 hrs by propidium iodide staining based flow cytometry (reference value: 1.48%); format: functional
K562 [3] = assay: Induction of apoptosis in human K562 cells assessed as gated necrotic cells by Annexin V-FITC/propidium iodide staining based flow cytometry (reference value: 0.24%); format: functional
K562 [4] = assay: Induction of apoptosis in human K562 cells assessed as total late apoptotic cells by Annexin V-FITC/propidium iodide staining based flow cytometry (reference value: 0.77%); format: functional
K562 [5] = assay: Cell cycle arrest in human K562 cells assessed as accumulation at S phase at IC50 after 72 hrs by propidium iodide staining based flow cytometry (reference value: 41.03%); format: functional
Jurkat = assay: Cytotoxicity against human Jurkat cells assessed as reduction in cell viability after 72 hrs by MTT assay; format: functional, cell-based
K562 [6] = assay: Cell cycle arrest in human K562 cells assessed as accumulation at G0/G1 phase at IC50 after 72 hrs by propidium iodide staining based flow cytometry (reference value: 38.48%); format: functional
K562 [7] = assay: Induction of apoptosis in human K562 cells assessed as decrease in Bcl-2 expression level by Western blot analysis; format: functional, cell-based
Outline: (§1)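 Western blot of treated K562 cells for Bcl-2, Bax, activated caspase 3 and cleaved PARP (85 kDa fragment). Blots developed by ECL, with band expression quantified by densitometry against an untreated control sample.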

K562 [8] = assay: Induction of apoptosis in human K562 cells assessed as increase in Bax expression level by Western blot analysis; format: functional, cell-based; outline: as §1
K562 [9] = assay: Cell cycle arrest in human K562 cells assessed as total cell levels at G2/M phase at IC50 after 72 hrs by propidium iodide staining based flow cytometry (reference value: 14.31%); format: functional
K562 [10] = assay: Induction of apoptosis in human K562 cells assessed as gated late apoptotic cells by Annexin V-FITC/propidium iodide staining based flow cytometry (reference value: 0.88%); format: functional
K562 [11] = assay: Cell cycle arrest in human K562 cells assessed as total cell levels at M4 phase at IC50 after 72 hrs by propidium iodide staining based flow cytometry (reference value: 0.50%); format: functional
A549 = assay: Cytotoxicity against human A549 cells assessed as reduction in cell viability after 72 hrs by MTT assay; format: functional, cell-based; settings: A549, 72 h
Raji = assay: Cytotoxicity against human Raji cells assessed as reduction in cell viability after 72 hrs by MTT assay; format: functional, cell-based
K562 [12] = assay: Induction of apoptosis in human K562 cells assessed as total necrotic cells by Annexin V-FITC/propidium iodide staining based flow cytometry (reference value: 0.23%); format: functional
MCF7 = assay: Cytotoxicity against human MCF7 cells assessed as reduction in cell viability after 72 hrs by MTT assay; format: functional, cell-based; settings: MCF7, 72 h
K562 [13] = assay: Cytotoxicity against human K562 cells assessed as reduction in cell viability after 72 hrs by MTT assay; format: functional, cell-based; settings: K562, 72 h
K562 [14] = assay: Induction of apoptosis in human K562 cells assessed as specific apoptosis by Annexin V-FITC/propidium iodide staining based flow cytometry; format: functional; set-up: concentration or dose not given beside the values
MRC5 = assay: Cytotoxicity against human MRC5 cells assessed as reduction in cell viability after 72 hrs by MTT assay; format: cell-based; settings: MRC5, 72 h
K562 [15] = assay: Induction of apoptosis in human K562 cells assessed as gated early apoptotic cells by Annexin V-FITC/propidium iodide staining based flow cytometry (reference value: 3.18%); format: functional
K562 [16] = assay: Cell cycle arrest in human K562 cells assessed as accumulation at G2/M phase at IC50 after 72 hrs by propidium iodide staining based flow cytometry (reference value: 19.01%); format: functional
K562 [17] = assay: Induction of apoptosis in human K562 cells assessed as total early apoptotic cells by Annexin V-FITC/propidium iodide staining based flow cytometry (reference value: 3.07%); format: functional
HeLa = assay: Cytotoxicity against human HeLa cells assessed as reduction in cell viability after 72 hrs by MTT assay; format: functional, cell-based
K562 [18] = assay: Cell cycle arrest in human K562 cells assessed as total cell levels at G0/G1 phase at IC50 after 72 hrs by propidium iodide staining based flow cytometry (reference value: 39.97%); format: functional
K562 [19] = assay: Induction of apoptosis in human K562 cells assessed as total viable cells by Annexin V-FITC/propidium iodide staining based flow cytometry (reference value: 92.45%); format: functional
K562 [20] = assay: Cell cycle arrest in human K562 cells assessed as total cell levels at S phase at IC50 after 72 hrs by propidium iodide staining based flow cytometry (reference value: 36.49%); format: functional
HL-60 = assay: Cytotoxicity against human HL60 cells assessed as reduction in cell viability after 72 hrs by MTT assay; format: functional, cell-based; settings: HL-60, 72 h
MDA-MB-231 = assay: Cytotoxicity against human MDA-MB-231 cells assessed as reduction in cell viability after 72 hrs by MTT assay; format: functional, cell-based; settings: MDA-MB-231, 72 h
K562 [21] = assay: Induction of apoptosis in human K562 cells assessed as specific necrosis by Annexin V-FITC/propidium iodide staining based flow cytometry; format: functional; set-up: concentration or dose not given beside the values

Compound	Activity (K562 [1]) [%]	Activity (K562 [2]) [%]	Activity (K562 [3]) [%]	Activity (K562 [4]) [%]	Activity (K562 [5]) [%]	IC50 (Jurkat) [µM]	Activity (K562 [6]) [%]	Activity (K562 [7])	Activity (K562 [8])	Activity (K562 [9]) [%]	Activity (K562 [10]) [%]	Activity (K562 [11]) [%]	IC50 (A549) [µM]	IC50 (Raji) [µM]	Activity (K562 [12]) [%]	IC50 (MCF7) [nM]	IC50 (K562 [13]) [nM]	Activity (K562 [14]) [%]	IC50 (MRC5) [µM]	Activity (K562 [15]) [%]	other results
O=C1C=C[C@@]2(C[C@H](O)[C@@H](c3ccccc3)O2)O1	76.16	1.26	8.59	3.69	35.2	0.34	39.26	inactive	Active	18.07	11.28	0.94	21.3	5.97	2.81	3570	540	11.74	> 100	3.97	Activity (K562 [16]): 24.28%; Activity (K562 [17]): 1.3%; IC50 (HeLa): 2.12 µM; Activity (K562 [18]): 29.6%; Activity (K562 [19]): 24.92%; Activity (K562 [20]): 26.52%; IC50 (HL-60): 1.02 µM; IC50 (MDA-MB-231): > 100 µM; Activity (K562 [21]): 4.8%
O=C1C=C[C@]2(C[C@H](O)[C@H](c3ccccc3)O2)O1	87.3	1.09	1.25	6.94	17.17	1.01	15.18	Active	Active	51.44	8.1	0.6	35.2	8.84	1.07	11000	1210	7.78	> 100	3.35	Activity (K562 [16]): 66.56%; Activity (K562 [17]): 2.87%; IC50 (HeLa): 35.4 µM; Activity (K562 [18]): 11.56%; Activity (K562 [19]): 74.8%; Activity (K562 [20]): 13.07%; IC50 (HL-60): 6.11 µM; IC50 (MDA-MB-231): 45.1 µM; Activity (K562 [21]): 2.84%
COc1ccc(/C=C/C(=O)O[C@H]2C[C@]3(C=CC(=O)O3)O[C@@H]2c2ccccc2)cc1	59.39	3.39	0.27	2.17	41.08	58.1	21.08	inactive	Active	27.1	2.92	2.67	33.6	89.7	0.2	3140	2120	37.78	> 100	37.43	Activity (K562 [16]): 34.45%; Activity (K562 [17]): 27.83%; IC50 (HeLa): 3.34 µM; Activity (K562 [18]): 16.74%; Activity (K562 [19]): 44.16%; Activity (K562 [20]): 32.71%; IC50 (HL-60): 8.67 µM; IC50 (MDA-MB-231): > 100 µM; Activity (K562 [21]): 3.86%
O=C1C=C[C@@]2(C[C@H](OC(=O)/C=C/c3ccccc3)[C@@H](c3ccccc3)O2)O1	12.84	56.93	0.03	3.48	14.63	87.6	23.1	Active	Active	5.03	4.67	54.83	28.1	2.38	0.02	580	20500	86.01	> 100	82.46	Activity (K562 [16]): 5.34%; Activity (K562 [17]): 68.98%; IC50 (HeLa): 0.58 µM; Activity (K562 [18]): 21.87%; Activity (K562 [19]): 2.12%; Activity (K562 [20]): 13.85%; IC50 (HL-60): 5.61 µM; IC50 (MDA-MB-231): 3.45 µM; Activity (K562 [21]): 4.12%
O=C1C=C[C@]2(C[C@H](OC(=O)/C=C/c3ccc([N+](=O)[O-])cc3)[C@H](c3ccccc3)O2)O1	13.94	20.43	3.37	0.78	29.17	10.2	30.42	Active	Active	18.29	3.87	18.7	3.12	11.8	0.68	7550	14300	81.97	> 100	78.82	Activity (K562 [16]): 19.98%; Activity (K562 [17]): 15.89%; IC50 (HeLa): 11.5 µM; Activity (K562 [18]): 27.84%; Activity (K562 [19]): 2.81%; Activity (K562 [20]): 27.16%; IC50 (HL-60): 4.32 µM; IC50 (MDA-MB-231): 4.48 µM; Activity (K562 [21]): 0.64%
O=C1C=C[C@]2(C[C@H](OC(=O)/C=C/c3ccccc3)[C@@H](c3ccccc3)O2)O1	15.88	28.63	0.09	3.27	31.55	0.21	16.04	Active	Active	21.08	4.92	25.37	14.6	6.68	0.05	1650	20700	83.35	> 100	79.11	Activity (K562 [16]): 23.78%; Activity (K562 [17]): 59.12%; IC50 (HeLa): 1.15 µM; Activity (K562 [18]): 14.21%; Activity (K562 [19]): 3.9%; Activity (K562 [20]): 28.7%; IC50 (HL-60): 10 µM; IC50 (MDA-MB-231): 5.45 µM; Activity (K562 [21]): 4.06%
COc1ccc(/C=C/C(=O)O[C@H]2C[C@@]3(C=CC(=O)O3)O[C@@H]2c2ccccc2)cc1	80.32	1.57	0.96	3.58	42.64	21.1	30.72	inactive	Active	22.36	4.41	1.35	23.1	99.8	0.78	2220	1110	15.35	> 100	14.31	Activity (K562 [16]): 25.07%; Activity (K562 [17]): 11.61%; IC50 (HeLa): 3.64 µM; Activity (K562 [18]): 26.37%; Activity (K562 [19]): 65.19%; Activity (K562 [20]): 36.83%; IC50 (HL-60): 6.37 µM; IC50 (MDA-MB-231): > 100 µM; Activity (K562 [21]): 3.15%
O=C1C=C[C@@]2(C[C@H](O)[C@H](c3ccccc3)O2)O1	81.75	1.1	4.62	1.86	52.34	0.96	28.98	Active	Active	13.99	7.48	0.87	31.4	2.69	1.15	1970	540	10.05	> 100	6.15	Activity (K562 [16]): 17.58%; Activity (K562 [17]): 1.53%; IC50 (HeLa): 4.61 µM; Activity (K562 [18]): 15.11%; Activity (K562 [19]): 20.34%; Activity (K562 [20]): 50.77%; IC50 (HL-60): 0.19 µM; IC50 (MDA-MB-231): > 100 µM; Activity (K562 [21]): 0.67%
